Source: ChEMBL document CHEMBL4007443, “Discovery of Potent Human Glutaminyl Cyclase Inhibitors as Anti-Alzheimer's Agents Based on Rational Design” (J Med Chem, 2017)
Activity calls are given as the source filed them. The calls are words filed in the database; no cut-off is given here.

What was measured:
Mus musculus [1] = experiment: Antialzheimer activity in human amyloid beta (3 to 40) induced acute ICR mouse Alzheimer's disease mouse model assessed as inhibition of amyloid beta (N3pE to 40) formation in brain at 10 mM, icv by sandwich ELISA; assay type: functional
In short: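 Acute model: male ICR mice, 5 weeks old (25 g, n = 4), anaesthetized and given 5 µg human Aβ3-40 in 5 µL PBS by stereotaxic injection into deep cortex/hippocampus (AP -2.0, ML 1.2, DV 1.0 mm from bregma). Inhibitor given by the same intracerebral route or i.p. Brain extracts taken next day; Aβ N3pE-40 quantified by sandwich ELISA. Percent inhibition is relative to vehicle; one-way ANOVA with Bonferroni.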

[2] = Cytotoxicity against mouse HT22 cells assessed as cell viability at 10 uM after 18 hrs by MTT assay; assay type: cell-based, HT-22; conditions: read-out: Activity
In short: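 HT-22 mouse hippocampal cells grown in DMEM with 10% FBS at 37 °C, 5% CO2. Cells seeded at 5000/well the day before and exposed to compound at 10 µM for 18 h at 37 °C. MTT added for 3 h, formazan dissolved in DMSO, absorbance read at 570 nm. Viability expressed relative to vehicle control (100%).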

Mus musculus [3] = organism: Mus musculus; experiment: animal or person; conditions: ICR, ip, read-out: INH
Mus musculus [4] = organism: Mus musculus; conditions: ICR, 25 mg/kg
[5] = target: Glutaminyl-peptide cyclotransferase (Mus musculus, UniProt Q9CYK2); experiment: Inhibition of mouse glutaminyl cyclase assessed as reduction in conversion of H-Gln-AMC hydrobromide to pGlu-AMC preincubated with substrate for 10 mins followed by enzyme addition by pGAPase coupled fluorometry
Glutaminyl-peptide cyclotransferase, sequence (Q9CYK2 whole entry): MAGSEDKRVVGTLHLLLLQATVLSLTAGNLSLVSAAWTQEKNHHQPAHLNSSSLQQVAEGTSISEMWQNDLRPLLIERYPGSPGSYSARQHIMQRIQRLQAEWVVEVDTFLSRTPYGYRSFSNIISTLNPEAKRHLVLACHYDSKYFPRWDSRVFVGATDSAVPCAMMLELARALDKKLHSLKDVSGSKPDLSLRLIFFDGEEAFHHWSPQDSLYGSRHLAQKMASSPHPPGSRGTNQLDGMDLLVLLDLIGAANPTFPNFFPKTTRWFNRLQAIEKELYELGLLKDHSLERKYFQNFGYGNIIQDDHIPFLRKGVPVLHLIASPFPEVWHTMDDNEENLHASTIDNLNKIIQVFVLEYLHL

[6] = Stability in mouse liver microsomes assessed as compound remaining after 30 mins; assay type: ADME, microsome; conditions: read-out: Stability
Mus musculus [7] = experiment: Cognition enhancement activity in 5XFAD Alzheimer's disease mouse model assessed as increase in duration of time spent in target quadrant administered intraperitoneally starting from 19 to 34 weeks of age by Morris water maze test; assay type: functional
In short: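 Male 5XFAD mice (n = 6 vehicle, n = 6 treated) received the compound i.p. from 19 weeks of age for 3 months, housed singly on a 12:12 h light cycle. Morris water maze: four hidden-platform training trials per day for 5 days, scoring escape latency. Probe trial 24 h later with the platform removed, scoring time in the target quadrant.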

Mus musculus [8] = experiment: Toxicity in APP/PS1 transgenic Alzheimer's disease mouse model administered via icv for 3 weeks; conditions: in vivo, icv_or_intrathecal, 504 h

SMILES | inhibition (INH) (Mus musculus [1]) [%] | viability at 18 h, 10 µM [2] [%] | inhibition in vivo at 25 mg/kg (Mus musculus [3]) [%] | inhibition (Mus musculus [4]) | IC50 [5] [nM] | remaining at 0.5 h [6] [%] | Activity (Mus musculus [7]) | Activity (Mus musculus [8])
COc1cc(NC(=S)NCCCn2cncc2C)ccc1OCCCCN(C)C | 35.7 | 100 |  |  |  |  |  | 
COc1cc(NC(=S)NCCCn2cncc2C)ccc1OCCc1ccnc(N)c1 | 38 | 100 |  |  |  |  |  | 
COc1cc(NC(=S)NCCCn2cncc2C)ccc1OCCN1CCNCC1 | 77.2 | 100 | 3.6 |  |  |  |  | 
COc1ccc(NC(=S)NCCCn2cncc2C)cc1OC | 41.6 | 100 |  | inactive | 21.5 |  |  | 
COc1cc(NC(=S)NCCCn2cncc2C)ccc1OCCCN | 64.6 | 100 |  | inactive |  |  |  | 
COc1cc(NC(=S)NCCCn2cncc2C)ccc1OCCCCc1ccnc(N)c1 | 66.1 | 100 | 54.7 |  | 12.6 | 50 | Active | Non-Toxic
COc1cc(NC(=S)NCCCn2cncc2C)ccc1OCCCCN1CCNCC1 | 29.2 | 100 |  |  |  |  |  | 
COc1cc(NC(=S)NCCCn2cncc2C)ccc1OCCC1CCN(C)CC1 | 18.7 | 100 |  |  |  |  |  | 
COc1cc(NC(=S)NCCCn2cncc2C)ccc1OCCCCNc1ncccn1 | 27.3 | 100 |  |  |  |  |  | 
